Experimental data reported in ChEMBL document CHEMBL5058577, “EUbOPEN Chemogenomics Library 2 (Multiplex)” (2022).

System: HEK-293T
Assay: Multiplex assay against HEK293T
Assay type: toxicity, cell-based
Conditions: human
Outline: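 On a CQ1 microscope at 37°C and 5% CO2, live cells were imaged after compound addition. They had been stained at seeding with Hoechst33342, BioTracker Green Microtubule Cytoskeleton Dye, MitoTracker Red and Annexin V Alexa Fluor 680. CellPathfinder machine-learning gating assigned cells to Hoechst high-intensity objects or normal cells, normal cells to healthy, pyknosed or fragmented nuclei, and pyknosed cells to mitotic or apoptotic. Tubulin, mitochondrial-mass and membrane-permeability phenotypes are per cents of healthy-nucleus cells.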

[1] = 12 h, 1 µM, compound concentration 1 uM, replicate 1
[2] = 12 h, 1 µM, compound concentration 1 uM, replicate 2
[3] = 12 h, 10 µM, compound concentration 10 uM, replicate 1
[4] = 12 h, 10 µM, compound concentration 10 uM, replicate 2
[5] = 24 h, 1 µM, compound concentration 1 uM, replicate 1
[6] = 24 h, 1 µM, compound concentration 1 uM, replicate 2
[7] = 24 h, 10 µM, compound concentration 10 uM, replicate 1
[8] = 24 h, 10 µM, compound concentration 10 uM, replicate 2
[9] = 48 h, 1 µM, compound concentration 1 uM, replicate 1
[10] = 48 h, 1 µM, compound concentration 1 uM, replicate 2
[11] = 48 h, 10 µM, compound concentration 10 uM, replicate 1
[12] = 48 h, 10 µM, compound concentration 10 uM, replicate 2

O=C(NCCO)c1cccc(-c2cc(Nc3ccc(OC(F)(F)F)cc3)ncn2)c1
Population Apoptotic (%) [1]: 27% | Population Fragmented Nuclei (%) [1]: 7% | Population Healthy Nuclei (%) [1]: 78% | Population Hoechst High Intensity Objects (%) [1]: 8% | Population Membrane Permeable-Phenotype (%) [1]: 0% | Population Mitochondria Different-Phenotype (%) [1]: 47% | Population Mitotic Cells (%) [1]: 72% | Population Normal (%) [1]: 91% | Population Pyknosed Nuclei (%) [1]: 13% | Population Tubulin-Different-Phenotype (%) [1]: 23% | Total Cell Count [1]: 409 | Population Apoptotic (%) [2]: 40% | Population Fragmented Nuclei (%) [2]: 4% | Population Healthy Nuclei (%) [2]: 77% | Population Hoechst High Intensity Objects (%) [2]: 6% | Population Mitochondria Different-Phenotype (%) [2]: 60% | Population Mitotic Cells (%) [2]: 59% | Population Normal (%) [2]: 93% | Population Pyknosed Nuclei (%) [2]: 17% | Population Tubulin-Different-Phenotype (%) [2]: 16% | Total Cell Count [2]: 262 | Population Apoptotic (%) [3]: 55% | Population Fragmented Nuclei (%) [3]: 6% | Population Healthy Nuclei (%) [3]: 76% | Population Hoechst High Intensity Objects (%) [3]: 10% | Population Membrane Permeable-Phenotype (%) [3]: 0% | Population Mitochondria Different-Phenotype (%) [3]: 69% | Population Mitotic Cells (%) [3]: 44% | Population Normal (%) [3]: 89% | Population Pyknosed Nuclei (%) [3]: 17% | Population Tubulin-Different-Phenotype (%) [3]: 49% | Total Cell Count [3]: 374 | Population Apoptotic (%) [4]: 63% | Population Fragmented Nuclei (%) [4]: 5% | Population Healthy Nuclei (%) [4]: 73% | Population Hoechst High Intensity Objects (%) [4]: 12% | Population Mitochondria Different-Phenotype (%) [4]: 74% | Population Mitotic Cells (%) [4]: 36% | Population Normal (%) [4]: 87% | Population Pyknosed Nuclei (%) [4]: 21% | Population Tubulin-Different-Phenotype (%) [4]: 26% | Total Cell Count [4]: 325 | Population Apoptotic (%) [5]: 26% | Population Fragmented Nuclei (%) [5]: 11% | Population Healthy Nuclei (%) [5]: 78% | Population Hoechst High Intensity Objects (%) [5]: 4% | Population Membrane Permeable-Phenotype (%) [5]: 0% | Population Mitochondria Different-Phenotype (%) [5]: 21% | Population Mitotic Cells (%) [5]: 73% | Population Normal (%) [5]: 95% | Population Pyknosed Nuclei (%) [5]: 10% | Population Tubulin-Different-Phenotype (%) [5]: 15% | Total Cell Count [5]: 538 | Population Apoptotic (%) [6]: 41% | Population Fragmented Nuclei (%) [6]: 7% | Population Healthy Nuclei (%) [6]: 79% | Population Hoechst High Intensity Objects (%) [6]: 6% | Population Mitochondria Different-Phenotype (%) [6]: 38% | Population Mitotic Cells (%) [6]: 58% | Population Normal (%) [6]: 93% | Population Pyknosed Nuclei (%) [6]: 13% | Population Tubulin-Different-Phenotype (%) [6]: 17% | Total Cell Count [6]: 331 | Population Apoptotic (%) [7]: 39% | Population Fragmented Nuclei (%) [7]: 5% | Population Healthy Nuclei (%) [7]: 80% | Population Hoechst High Intensity Objects (%) [7]: 7% | Population Membrane Permeable-Phenotype (%) [7]: 0% | Population Mitochondria Different-Phenotype (%) [7]: 61% | Population Mitotic Cells (%) [7]: 60% | Population Normal (%) [7]: 92% | Population Pyknosed Nuclei (%) [7]: 14% | Population Tubulin-Different-Phenotype (%) [7]: 38% | Total Cell Count [7]: 447 | Population Apoptotic (%) [8]: 50% | Population Fragmented Nuclei (%) [8]: 6% | Population Healthy Nuclei (%) [8]: 77% | Population Hoechst High Intensity Objects (%) [8]: 14% | Population Mitochondria Different-Phenotype (%) [8]: 56% | Population Mitotic Cells (%) [8]: 50% | Population Normal (%) [8]: 85% | Population Pyknosed Nuclei (%) [8]: 15% | Population Tubulin-Different-Phenotype (%) [8]: 22% | Total Cell Count [8]: 354 | Population Apoptotic (%) [9]: 17% | Population Fragmented Nuclei (%) [9]: 12% | Population Healthy Nuclei (%) [9]: 80% | Population Hoechst High Intensity Objects (%) [9]: 3% | Population Membrane Permeable-Phenotype (%) [9]: 2% | Population Mitochondria Different-Phenotype (%) [9]: 17% | Population Mitotic Cells (%) [9]: 82% | Population Normal (%) [9]: 96% | Population Pyknosed Nuclei (%) [9]: 7% | Population Tubulin-Different-Phenotype (%) [9]: 13% | Total Cell Count [9]: 897 | Population Apoptotic (%) [10]: 37% | Population Fragmented Nuclei (%) [10]: 9% | Population Healthy Nuclei (%) [10]: 79% | Population Hoechst High Intensity Objects (%) [10]: 5% | Population Membrane Permeable-Phenotype (%) [10]: 0% | Population Mitochondria Different-Phenotype (%) [10]: 23% | Population Mitotic Cells (%) [10]: 62% | Population Normal (%) [10]: 94% | Population Pyknosed Nuclei (%) [10]: 10% | Population Tubulin-Different-Phenotype (%) [10]: 9% | Total Cell Count [10]: 476 | Population Apoptotic (%) [11]: 41% | Population Fragmented Nuclei (%) [11]: 10% | Population Healthy Nuclei (%) [11]: 79% | Population Hoechst High Intensity Objects (%) [11]: 8% | Population Membrane Permeable-Phenotype (%) [11]: 1% | Population Mitochondria Different-Phenotype (%) [11]: 36% | Population Mitotic Cells (%) [11]: 58% | Population Normal (%) [11]: 91% | Population Pyknosed Nuclei (%) [11]: 10% | Population Tubulin-Different-Phenotype (%) [11]: 18% | Total Cell Count [11]: 595 | Population Apoptotic (%) [12]: 58% | Population Fragmented Nuclei (%) [12]: 16% | Population Healthy Nuclei (%) [12]: 72% | Population Hoechst High Intensity Objects (%) [12]: 17% | Population Membrane Permeable-Phenotype (%) [12]: 0% | Population Mitotic Cells (%) [12]: 41% | Population Normal (%) [12]: 82% | Population Pyknosed Nuclei (%) [12]: 11% | Population Tubulin-Different-Phenotype (%) [12]: 13% | Total Cell Count [12]: 504

CC[C@H]1OC(=O)[C@H](C)[C@@H](O[C@H]2C[C@@](C)(OC)[C@@H](O)[C@H](C)O2)[C@H](C)[C@@H](O[C@@H]2O[C@H](C)C[C@H](N(C)C)[C@H]2O)[C@@]2(C)CC(C)=C(O2)[C@H](C)[C@@H](O)[C@]1(C)O
Population Apoptotic (%) [1]: 35% | Population Fragmented Nuclei (%) [1]: 8% | Population Healthy Nuclei (%) [1]: 74% | Population Hoechst High Intensity Objects (%) [1]: 6% | Population Membrane Permeable-Phenotype (%) [1]: 0% | Population Mitochondria Different-Phenotype (%) [1]: 56% | Population Mitotic Cells (%) [1]: 64% | Population Normal (%) [1]: 93% | Population Pyknosed Nuclei (%) [1]: 17% | Population Tubulin-Different-Phenotype (%) [1]: 41% | Total Cell Count [1]: 367 | Population Apoptotic (%) [2]: 45% | Population Fragmented Nuclei (%) [2]: 3% | Population Healthy Nuclei (%) [2]: 84% | Population Hoechst High Intensity Objects (%) [2]: 7% | Population Mitochondria Different-Phenotype (%) [2]: 72% | Population Mitotic Cells (%) [2]: 54% | Population Normal (%) [2]: 92% | Population Pyknosed Nuclei (%) [2]: 11% | Population Tubulin-Different-Phenotype (%) [2]: 27% | Total Cell Count [2]: 300 | Population Apoptotic (%) [3]: 55% | Population Fragmented Nuclei (%) [3]: 8% | Population Healthy Nuclei (%) [3]: 71% | Population Hoechst High Intensity Objects (%) [3]: 13% | Population Membrane Permeable-Phenotype (%) [3]: 0% | Population Mitochondria Different-Phenotype (%) [3]: 87% | Population Mitotic Cells (%) [3]: 44% | Population Normal (%) [3]: 86% | Population Pyknosed Nuclei (%) [3]: 19% | Population Tubulin-Different-Phenotype (%) [3]: 76% | Total Cell Count [3]: 383 | Population Apoptotic (%) [4]: 56% | Population Fragmented Nuclei (%) [4]: 11% | Population Healthy Nuclei (%) [4]: 72% | Population Hoechst High Intensity Objects (%) [4]: 10% | Population Mitochondria Different-Phenotype (%) [4]: 91% | Population Mitotic Cells (%) [4]: 43% | Population Normal (%) [4]: 89% | Population Pyknosed Nuclei (%) [4]: 16% | Population Tubulin-Different-Phenotype (%) [4]: 77% | Total Cell Count [4]: 217 | Population Apoptotic (%) [5]: 20% | Population Fragmented Nuclei (%) [5]: 8% | Population Healthy Nuclei (%) [5]: 78% | Population Hoechst High Intensity Objects (%) [5]: 3% | Population Membrane Permeable-Phenotype (%) [5]: 0% | Population Mitochondria Different-Phenotype (%) [5]: 35% | Population Mitotic Cells (%) [5]: 79% | Population Normal (%) [5]: 96% | Population Pyknosed Nuclei (%) [5]: 13% | Population Tubulin-Different-Phenotype (%) [5]: 24% | Total Cell Count [5]: 493 | Population Apoptotic (%) [6]: 35% | Population Hoechst High Intensity Objects (%) [6]: 6% | Population Mitochondria Different-Phenotype (%) [6]: 49% | Population Mitotic Cells (%) [6]: 64% | Population Normal (%) [6]: 93% | Population Pyknosed Nuclei (%) [6]: 12% | Population Tubulin-Different-Phenotype (%) [6]: 22% | Total Cell Count [6]: 371 | Population Apoptotic (%) [7]: 42% | Population Fragmented Nuclei (%) [7]: 9% | Population Healthy Nuclei (%) [7]: 75% | Population Hoechst High Intensity Objects (%) [7]: 11% | Population Membrane Permeable-Phenotype (%) [7]: 0% | Population Mitochondria Different-Phenotype (%) [7]: 74% | Population Mitotic Cells (%) [7]: 57% | Population Normal (%) [7]: 88% | Population Pyknosed Nuclei (%) [7]: 15% | Population Tubulin-Different-Phenotype (%) [7]: 75% | Total Cell Count [7]: 499 | Population Apoptotic (%) [8]: 70% | Population Fragmented Nuclei (%) [8]: 10% | Population Healthy Nuclei (%) [8]: 71% | Population Hoechst High Intensity Objects (%) [8]: 10% | Population Mitochondria Different-Phenotype (%) [8]: 87% | Population Mitotic Cells (%) [8]: 29% | Population Normal (%) [8]: 89% | Population Pyknosed Nuclei (%) [8]: 18% | Population Tubulin-Different-Phenotype (%) [8]: 80% | Total Cell Count [8]: 254 | Population Apoptotic (%) [9]: 30% | Population Fragmented Nuclei (%) [9]: 12% | Population Healthy Nuclei (%) [9]: 76% | Population Hoechst High Intensity Objects (%) [9]: 8% | Population Membrane Permeable-Phenotype (%) [9]: 0% | Population Mitochondria Different-Phenotype (%) [9]: 28% | Population Mitotic Cells (%) [9]: 69% | Population Normal (%) [9]: 91% | Population Pyknosed Nuclei (%) [9]: 11% | Population Tubulin-Different-Phenotype (%) [9]: 21% | Total Cell Count [9]: 718 | Population Apoptotic (%) [10]: 21% | Population Healthy Nuclei (%) [10]: 78% | Population Hoechst High Intensity Objects (%) [10]: 6% | Population Mitochondria Different-Phenotype (%) [10]: 34% | Population Mitotic Cells (%) [10]: 78% | Population Normal (%) [10]: 93% | Population Pyknosed Nuclei (%) [10]: 9% | Population Tubulin-Different-Phenotype (%) [10]: 20% | Total Cell Count [10]: 584 | Population Apoptotic (%) [11]: 50% | Population Fragmented Nuclei (%) [11]: 12% | Population Healthy Nuclei (%) [11]: 74% | Population Hoechst High Intensity Objects (%) [11]: 10% | Population Membrane Permeable-Phenotype (%) [11]: 1% | Population Mitochondria Different-Phenotype (%) [11]: 61% | Population Mitotic Cells (%) [11]: 50% | Population Normal (%) [11]: 89% | Population Pyknosed Nuclei (%) [11]: 12% | Population Tubulin-Different-Phenotype (%) [11]: 56% | Total Cell Count [11]: 671 | Population Apoptotic (%) [12]: 53% | Population Healthy Nuclei (%) [12]: 75% | Population Hoechst High Intensity Objects (%) [12]: 12% | Population Membrane Permeable-Phenotype (%) [12]: 0% | Population Mitochondria Different-Phenotype (%) [12]: 84% | Population Mitotic Cells (%) [12]: 46% | Population Normal (%) [12]: 87% | Population Pyknosed Nuclei (%) [12]: 11% | Population Tubulin-Different-Phenotype (%) [12]: 73% | Total Cell Count [12]: 300
